Test results taken from ChEMBL document CHEMBL1165985, “Dihydro-beta-agarofuran sesquiterpenes and pentacyclic triterpenoids from the root bark of Osyris lanceolata” (2010).
The source made the active and inactive calls. The rule behind the calls is not given here.

Experiments:
[1] = system: Escherichia coli; experiment: Antimicrobial activity against Escherichia coli ATCC 11229 by agar overlay technique; assay type: functional
How it was run: (§1)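 Adapted agar overlay technique. Strains came from a university microbiology collection. Media were nutrient broth, nutrient agar, mycological peptone and Sabouraud dextrose agar.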

[2] = system: Staphylococcus aureus; experiment: Antimicrobial activity against Staphylococcus aureus ATCC 9144 by agar overlay technique; assay type: functional; how it was run: as §1
[3] = system: Pseudomonas aeruginosa; experiment: Antimicrobial activity against Pseudomonas aeruginosa NCTC 10332 by agar overlay technique; assay type: functional; how it was run: as §1
[4] = system: Radical scavenging activity; experiment: Antioxidant activity assessed as DPPH radical scavenging activity after 2 hrs; assay type: functional
How it was run: (§2)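 Semiquantitative TLC-based DPPH radical scavenging, followed over an 8 h period with readings at 30 min, 2 h and 8 h. Activity is expressed as the minimum inhibitory quantity (MIQ, µg) on the plate. Run in duplicate.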

[5] = system: Radical scavenging activity; experiment: Antioxidant activity assessed as DPPH radical scavenging activity after 30 mins; assay type: functional; how it was run: as §2
[6] = system: Radical scavenging activity; experiment: Antioxidant activity assessed as DPPH radical scavenging activity after 8 hrs; assay type: functional; how it was run: as §2
[7] = system: Candida albicans; experiment: Antimicrobial activity against Candida albicans ATCC 10231 by agar overlay technique; assay type: functional; how it was run: as §1
[8] = system: Bacillus subtilis; experiment: Antimicrobial activity against Bacillus subtilis ATCC 6633 by agar overlay technique; assay type: functional; how it was run: as §1
[9] = system: Bacillus subtilis; experiment: Antimicrobial activity against Bacillus subtilis ATCC 6633 at 100 ug by agar overlay technique; assay type: functional, organism-based
[10] = system: Pseudomonas aeruginosa; experiment: Antimicrobial activity against Pseudomonas aeruginosa NCTC 10332 at 100 ug by agar overlay technique; assay type: functional, organism-based
[11] = system: Staphylococcus aureus; experiment: Antimicrobial activity against Staphylococcus aureus ATCC 9144 at 100 ug by agar overlay technique; assay type: functional, organism-based

SMILES: C[C@H]1C(=O)CC[C@@H]2[C@]1(C)CC[C@H]1[C@@]2(C)CC[C@@]2(C)[C@H]3C[C@@](C)(C(=O)O)CC[C@]3(C)CC[C@]12C [OCTANDRONIC ACID]
- MIC [1]: 0.01 µg
- MIC [2]: 0.5 µg
- MIC [3]: 0.01 µg
- MIC [4]: inactive
- MIC [5]: inactive
- MIC [6]: 10 µg
- MIC [7]: 0.01 µg
- MIC [8]: 0.01 µg

SMILES: O=C1O[C@H]([C@@H](O)CO)C(O)=C1O
- MIC [4]: 0.5 µg
- MIC [5]: 10 µg
- MIC [6]: 0.01 µg

SMILES: Clc1ccc(COC(Cn2ccnc2)c2ccc(Cl)cc2Cl)c(Cl)c1 (stereo unspecified) [MICONAZOLE]
- MIC [7]: 0.001 µg

SMILES: O=C(N[C@H](CO)[C@H](O)c1ccc([N+](=O)[O-])cc1)C(Cl)Cl [CHLORAMPHENICOL]
- MIC [1]: 0.001 µg
- MIC [2]: 0.001 µg
- MIC [3]: 0.001 µg
- MIC [8]: 0.001 µg

SMILES: C[C@@H]1CC(=O)[C@H](OC(=O)c2ccoc2)[C@@]2(C)[C@@H](OC(=O)c3ccoc3)C[C@@H]3C[C@]12OC3(C)C
- MIC [1]: 10 µg
- MIC [2]: 50 µg
- MIC [3]: 10 µg
- MIC [4]: 10 µg
- MIC [5]: inactive
- MIC [6]: 10 µg
- MIC [7]: 0.5 µg
- MIC [8]: 10 µg

SMILES: C[C@@H]1CC[C@H](OC(=O)c2ccoc2)[C@@]2(C)[C@@H](OC(=O)c3ccoc3)C[C@@H]3C[C@]12OC3(C)C
- MIC [1]: 10 µg
- MIC [2]: 10 µg
- MIC [3]: 0.5 µg
- MIC [4]: 10 µg
- MIC [5]: inactive
- MIC [6]: 10 µg
- MIC [7]: 0.01 µg
- MIC [8]: 0.5 µg

SMILES: CC1=CC(=O)[C@H](OC(=O)c2ccoc2)[C@@]2(C)[C@@H](OC(=O)c3ccoc3)C[C@@H]3C[C@]12OC3(C)C
- MIC [1]: 50 µg
- MIC [4]: 50 µg
- MIC [5]: inactive
- Activity [9]: inactive
- Activity [10]: inactive
- MIC [6]: 10 µg
- MIC [7]: 10 µg
- Activity [11]: inactive

SMILES: C=C(C)[C@@H]1CC[C@]2(C)[C@H](CC=C3[C@@H]4C[C@](C)(C(=O)O)CC[C@]4(C)CC[C@]32C)[C@@]1(C)CCC(=O)O
- MIC [1]: 0.01 µg
- MIC [2]: 0.001 µg
- MIC [3]: 0.01 µg
- MIC [4]: inactive
- MIC [5]: inactive
- MIC [6]: 10 µg
- MIC [7]: 0.001 µg
- MIC [8]: 0.01 µg

SMILES: O=C(O)c1cc(O)c(O)c(O)c1
- MIC [4]: 0.01 µg
- MIC [5]: 0.01 µg
- MIC [6]: 0.01 µg
